# Source: ChEMBL document CHEMBL3414433, “Discovery and profiling of a selective and efficacious Syk inhibitor” (J Med Chem, 2015)
# Calls of active or inactive are those of the source. The calls are words filed in the database; no cut-off is given here.
# Legend:
# [1] = target: T1, Tyrosine-protein kinase Mer (Homo sapiens, UniProt Q12866); assay: Competitive binding affinity to human MERTK
# T1 sequence (Q12866 whole entry): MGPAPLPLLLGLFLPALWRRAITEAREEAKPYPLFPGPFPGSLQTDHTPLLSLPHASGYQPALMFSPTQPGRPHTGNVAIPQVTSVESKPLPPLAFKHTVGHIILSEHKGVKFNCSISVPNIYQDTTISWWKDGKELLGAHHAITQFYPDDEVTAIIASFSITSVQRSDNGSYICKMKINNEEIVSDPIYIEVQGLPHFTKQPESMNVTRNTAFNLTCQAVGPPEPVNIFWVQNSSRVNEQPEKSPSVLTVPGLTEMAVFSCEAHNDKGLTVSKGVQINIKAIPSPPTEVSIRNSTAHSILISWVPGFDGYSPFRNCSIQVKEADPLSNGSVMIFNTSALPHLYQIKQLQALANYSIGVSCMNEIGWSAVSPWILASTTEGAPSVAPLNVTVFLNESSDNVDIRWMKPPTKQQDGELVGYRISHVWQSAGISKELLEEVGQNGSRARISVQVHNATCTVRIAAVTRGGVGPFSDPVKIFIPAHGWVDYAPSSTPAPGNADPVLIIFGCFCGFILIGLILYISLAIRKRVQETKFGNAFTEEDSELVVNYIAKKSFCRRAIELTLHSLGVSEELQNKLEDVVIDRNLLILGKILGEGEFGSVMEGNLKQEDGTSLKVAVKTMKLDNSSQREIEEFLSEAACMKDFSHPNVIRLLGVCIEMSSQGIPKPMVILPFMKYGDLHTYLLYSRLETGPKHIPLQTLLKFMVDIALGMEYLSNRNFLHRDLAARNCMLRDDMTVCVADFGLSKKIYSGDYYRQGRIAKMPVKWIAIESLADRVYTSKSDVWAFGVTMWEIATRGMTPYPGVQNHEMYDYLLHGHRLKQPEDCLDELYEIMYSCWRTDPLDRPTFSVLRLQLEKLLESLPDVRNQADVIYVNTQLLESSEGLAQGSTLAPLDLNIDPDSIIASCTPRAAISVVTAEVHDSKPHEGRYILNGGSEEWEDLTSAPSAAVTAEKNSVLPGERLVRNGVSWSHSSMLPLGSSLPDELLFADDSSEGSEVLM
# [2] = target: T2, Tyrosine-protein kinase ZAP-70 (Homo sapiens, UniProt P43403); assay: Inhibition of ZAP70 in anti-CD3 stimulated human Jurkat T cells assessed as SLP76 phosphorylation at Y128 preincubated for 30 mins followed by anti-CD3 stimulation measured after 2 mins by FACS analysis; type: cell-based
# T2 sequence (P43403 whole entry): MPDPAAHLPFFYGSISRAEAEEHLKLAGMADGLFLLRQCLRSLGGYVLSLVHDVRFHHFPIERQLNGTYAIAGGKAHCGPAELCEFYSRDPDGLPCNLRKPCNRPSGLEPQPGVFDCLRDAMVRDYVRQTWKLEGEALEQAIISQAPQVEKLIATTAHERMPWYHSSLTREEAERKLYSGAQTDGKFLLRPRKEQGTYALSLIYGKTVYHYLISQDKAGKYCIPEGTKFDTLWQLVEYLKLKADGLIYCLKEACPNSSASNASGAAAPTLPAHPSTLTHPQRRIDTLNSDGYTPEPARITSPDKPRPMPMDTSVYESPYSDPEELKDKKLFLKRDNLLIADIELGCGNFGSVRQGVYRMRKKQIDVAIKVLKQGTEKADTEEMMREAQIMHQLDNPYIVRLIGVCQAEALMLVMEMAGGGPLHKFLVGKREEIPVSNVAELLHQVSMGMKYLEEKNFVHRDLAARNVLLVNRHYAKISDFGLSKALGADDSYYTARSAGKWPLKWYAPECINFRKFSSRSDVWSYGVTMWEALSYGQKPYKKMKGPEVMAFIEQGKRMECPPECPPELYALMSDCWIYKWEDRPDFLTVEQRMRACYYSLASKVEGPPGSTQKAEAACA
# Summary of the method: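 Jurkat T cells washed in RPMI/0.1% FCS, preincubated with compound 30 min at 37 °C, stimulated with anti-TCR OKT3 (30 μg/mL final) 2 min at 37 °C, fixed in 2% PFA, permeabilized in 90% methanol, stained anti-SLP76 pY128 80 min at RT; flow cytometry. IC50 from factor F = MFI × percent positive cells.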
# [3] = Mean residence time in Sprague-Dawley rat at 1 mg/kg, iv and 3 mg/kg, po administered as cassette dosing; type: ADME, organism-based; conditions: in vivo
# Summary of the method: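 Rats were dosed i.v. at 1 mg/kg in NMP/PEG200 (3:7) and p.o. at 3 mg/kg in CMC/water/Tween (0.5:99:0.5). PK parameters were derived from blood concentration–time curves for both routes.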
# [4] = target: hERG (KCNH2) (Homo sapiens, UniProt Q12809); assay: Inhibition of human ERG at 10 uM by manual patch clamp assay relative to control
# [5] = target: Tyrosine-protein kinase JAK2 (Homo sapiens, UniProt O60674); assay: Competitive binding affinity to human JAK2
# [6] = test system: Rattus norvegicus; assay: Increase in body weight gain in Lewis rat collagen-induced arthritis model at 3 to 30 mg/kg, po qd administered on day 15 post immunization measured up to day 28; type: functional, organism-based
# Summary of the method: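 Lewis rats with collagen-induced arthritis, randomized once joints swelled and given 3, 10 or 30 mg/kg p.o. once daily from day 15 to 28; animals weighed regularly throughout, compared against vehicle-treated rats.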
# [7] = species: Canis familiaris; assay: Hepatotoxicity in dog assessed as bile plugs measured for 4 weeks by GLP study; type: toxicity, organism-based, Canis lupus familiaris; conditions: in vivo, 672 h
# [8] = target: T2, Tyrosine-protein kinase ZAP-70; assay: Inhibition of human ZAP70
# [9] = test system: Rattus norvegicus; assay: In vivo inhibition of Syk in Lewis rat assessed as reduction in FcgR-induced SLP76 phosphorylation in peripheral blood monocytes at 22 mg/kg, po measured after 2 hrs relative to vehicle-treated control; type: functional
# Summary of the method: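 Single oral dose of 22 mg/kg to Lewis rats; blood sampled at 2, 4 and 24 h after dosing for compound level and ex vivo FcγR-induced phospho-SLP76 in peripheral blood monocytes.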
# [10] = target: Mitotic checkpoint serine/threonine-protein kinase BUB1 (Homo sapiens, UniProt O43683); assay: Competitive binding affinity to human BUB1
# [11] = Clearance in Beagle dog at 0.1 mg/kg, iv and 0.3 mg/kg, po; type: ADME, organism-based, Canis lupus familiaris; conditions: in vivo
# Summary of the method: (§1)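 One-in-one dosing in Beagle dogs: i.v. 0.1 mg/kg in NMP/PEG200 (3:7); p.o. 0.3 mg/kg in MC/water (0.5:99.5). Exposure values dose normalized.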
# [12] = Clearance in Sprague-Dawley rat at 1 mg/kg, iv and 3 mg/kg, po administered as cassette dosing; type: ADME, organism-based; conditions: in vivo
# Summary of the method: (§2)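 Rat PK: i.v. 1 mg/kg in NMP/PEG200 (3:7); p.o. 3 mg/kg in CMC/water/Tween (0.5:99:0.5). Exposure values dose normalized.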
# [13] = test system: Canis familiaris; assay: Dose normalized AUC in Beagle dog at 0.3 mg/kg, po; type: ADME, organism-based, Canis lupus familiaris; set-up: dose 0.3 mg/kg, route oral; conditions: in vivo; summary of the method: as §1
# [14] = test system: Rattus norvegicus; assay: Dose normalized Cmax in Sprague-Dawley rat at 1 mg/kg, iv and 3 mg/kg, po administered as cassette dosing; type: ADME, organism-based; conditions: in vivo; summary of the method: as §2
# Chain of Tyrosine-protein kinase JAK2 (O60674 whole entry): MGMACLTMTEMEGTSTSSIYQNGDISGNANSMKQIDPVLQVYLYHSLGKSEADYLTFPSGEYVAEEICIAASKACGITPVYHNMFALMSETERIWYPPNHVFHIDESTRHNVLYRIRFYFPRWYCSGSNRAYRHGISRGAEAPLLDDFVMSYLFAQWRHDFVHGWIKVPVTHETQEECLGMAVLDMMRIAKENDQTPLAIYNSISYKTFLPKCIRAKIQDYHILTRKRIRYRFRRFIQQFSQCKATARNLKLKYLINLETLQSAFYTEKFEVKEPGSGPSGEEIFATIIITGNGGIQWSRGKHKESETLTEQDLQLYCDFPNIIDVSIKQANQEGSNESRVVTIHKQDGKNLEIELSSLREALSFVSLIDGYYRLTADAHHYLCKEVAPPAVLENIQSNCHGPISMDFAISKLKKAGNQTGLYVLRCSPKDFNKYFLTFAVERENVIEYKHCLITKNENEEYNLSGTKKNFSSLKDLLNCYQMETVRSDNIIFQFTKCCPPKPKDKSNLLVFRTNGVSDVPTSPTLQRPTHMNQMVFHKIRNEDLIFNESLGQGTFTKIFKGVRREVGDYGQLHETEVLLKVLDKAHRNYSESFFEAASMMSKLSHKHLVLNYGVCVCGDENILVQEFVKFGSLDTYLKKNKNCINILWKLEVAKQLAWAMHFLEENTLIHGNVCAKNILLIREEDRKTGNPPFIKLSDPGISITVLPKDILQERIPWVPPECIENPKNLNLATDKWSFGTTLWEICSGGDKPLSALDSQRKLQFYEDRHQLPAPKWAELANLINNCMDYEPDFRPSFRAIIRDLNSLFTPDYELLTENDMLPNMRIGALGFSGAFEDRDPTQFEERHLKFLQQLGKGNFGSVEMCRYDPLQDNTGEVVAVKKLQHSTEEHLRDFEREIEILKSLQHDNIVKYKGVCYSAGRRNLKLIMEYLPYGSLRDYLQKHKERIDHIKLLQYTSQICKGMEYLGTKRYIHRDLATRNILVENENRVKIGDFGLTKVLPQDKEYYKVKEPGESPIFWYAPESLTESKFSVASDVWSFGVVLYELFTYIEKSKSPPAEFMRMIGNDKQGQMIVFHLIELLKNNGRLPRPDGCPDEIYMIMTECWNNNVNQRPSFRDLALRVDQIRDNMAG
# Chain of Mitotic checkpoint serine/threonine-protein kinase BUB1 (O43683 whole entry): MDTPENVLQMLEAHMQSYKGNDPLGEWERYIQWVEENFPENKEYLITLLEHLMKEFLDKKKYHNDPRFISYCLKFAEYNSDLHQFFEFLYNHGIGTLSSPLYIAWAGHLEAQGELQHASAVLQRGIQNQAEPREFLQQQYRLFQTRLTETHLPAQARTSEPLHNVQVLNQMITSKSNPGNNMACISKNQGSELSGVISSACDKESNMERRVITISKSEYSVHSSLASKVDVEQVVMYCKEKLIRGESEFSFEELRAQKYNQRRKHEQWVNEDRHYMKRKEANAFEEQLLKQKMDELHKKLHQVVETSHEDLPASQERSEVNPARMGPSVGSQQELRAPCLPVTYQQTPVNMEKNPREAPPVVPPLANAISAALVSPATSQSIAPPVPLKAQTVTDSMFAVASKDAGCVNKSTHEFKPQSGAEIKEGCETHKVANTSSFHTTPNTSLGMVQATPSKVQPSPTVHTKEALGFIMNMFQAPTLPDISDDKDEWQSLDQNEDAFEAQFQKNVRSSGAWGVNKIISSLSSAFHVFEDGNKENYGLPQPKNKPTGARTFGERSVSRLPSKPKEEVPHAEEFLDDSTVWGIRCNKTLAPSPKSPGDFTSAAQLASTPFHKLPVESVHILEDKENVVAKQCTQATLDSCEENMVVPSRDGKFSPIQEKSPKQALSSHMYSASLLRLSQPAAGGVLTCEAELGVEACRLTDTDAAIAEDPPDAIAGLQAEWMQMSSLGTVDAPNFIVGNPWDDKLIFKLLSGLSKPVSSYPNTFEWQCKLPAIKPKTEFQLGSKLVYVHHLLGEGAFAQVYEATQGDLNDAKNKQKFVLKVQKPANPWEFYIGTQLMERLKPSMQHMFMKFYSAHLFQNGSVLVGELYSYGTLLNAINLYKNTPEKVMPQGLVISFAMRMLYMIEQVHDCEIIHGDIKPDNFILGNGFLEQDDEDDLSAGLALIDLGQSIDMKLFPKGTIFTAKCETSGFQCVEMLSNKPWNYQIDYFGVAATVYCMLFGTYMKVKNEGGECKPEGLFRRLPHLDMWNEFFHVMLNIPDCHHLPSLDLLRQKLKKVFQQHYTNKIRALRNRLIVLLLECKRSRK
# Chain of hERG (KCNH2) (Q12809 whole entry): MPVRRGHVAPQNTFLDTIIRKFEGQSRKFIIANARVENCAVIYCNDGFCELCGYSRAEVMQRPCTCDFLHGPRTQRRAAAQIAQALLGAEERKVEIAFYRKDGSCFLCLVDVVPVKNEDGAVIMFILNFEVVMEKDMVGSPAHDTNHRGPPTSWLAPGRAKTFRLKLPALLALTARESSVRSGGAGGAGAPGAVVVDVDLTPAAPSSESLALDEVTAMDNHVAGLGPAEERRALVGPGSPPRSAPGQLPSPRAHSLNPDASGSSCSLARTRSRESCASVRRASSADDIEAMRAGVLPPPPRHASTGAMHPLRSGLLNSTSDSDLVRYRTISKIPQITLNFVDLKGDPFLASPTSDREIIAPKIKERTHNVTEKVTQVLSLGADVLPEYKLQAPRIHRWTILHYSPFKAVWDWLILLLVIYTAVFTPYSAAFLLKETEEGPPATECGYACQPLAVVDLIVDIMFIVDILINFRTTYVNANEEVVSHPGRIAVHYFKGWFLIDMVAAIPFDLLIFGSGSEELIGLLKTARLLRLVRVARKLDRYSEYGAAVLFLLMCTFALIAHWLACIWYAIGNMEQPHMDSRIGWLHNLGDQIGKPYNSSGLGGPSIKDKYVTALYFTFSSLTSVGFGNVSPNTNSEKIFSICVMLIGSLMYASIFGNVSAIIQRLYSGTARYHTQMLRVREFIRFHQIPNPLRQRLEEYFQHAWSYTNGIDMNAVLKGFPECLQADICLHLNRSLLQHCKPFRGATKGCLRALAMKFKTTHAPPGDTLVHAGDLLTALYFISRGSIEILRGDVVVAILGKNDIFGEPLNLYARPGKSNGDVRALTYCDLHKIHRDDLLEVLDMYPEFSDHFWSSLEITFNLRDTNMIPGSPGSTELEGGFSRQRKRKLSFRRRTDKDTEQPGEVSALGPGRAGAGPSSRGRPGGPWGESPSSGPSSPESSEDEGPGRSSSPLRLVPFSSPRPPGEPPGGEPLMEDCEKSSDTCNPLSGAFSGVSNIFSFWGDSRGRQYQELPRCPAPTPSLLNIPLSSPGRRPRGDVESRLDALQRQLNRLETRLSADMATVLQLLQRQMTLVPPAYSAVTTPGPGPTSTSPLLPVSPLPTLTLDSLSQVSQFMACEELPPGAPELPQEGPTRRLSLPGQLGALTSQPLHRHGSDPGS
compound,measurement,setting,value
NC(=O)c1nnc(N[C@@H]2CCCC[C@@H]2N)nc1Nc1cccc2cc[nH]c12,Kd,[1],150 nM
same,IC50,[2],2530 nM
same,MRT,[3],8.7 h
same,inhibition at 10 µM,[4],0%
same,Kd,[5],53 nM
same,Activity,[6],Active
same,Activity,[7],Toxic
same,IC50,[8],251 nM
same,inhibition in vivo at 22 mg/kg,[9],90%
same,Kd,[10],240 nM
same,clearance,[11],11 mL/min/kg
same,clearance,[12],31 mL/min/kg
same,AUC/dose,[13],1836 nM·h
same,Cmax/dose,[14],80 nM
